According to ChEMBL document CHEMBL3351511, “Protective effects of lupeol against D-galactosamine and lipopolysaccharide-induced fulminant hepatic failure in mice” (J Nat Prod, 2014):
Active and inactive are the calls of the source. The calls are words filed in the database; no cut-off is given here.

Legend:
Mus musculus [1] = assay: Toxicity in ICR mouse assessed as survival at 100 mg/kg, po; assay type: organism-based; parameters: dose 100 mg/kg, route oral; conditions: in vivo
In short: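 One hour later they received intraperitoneal PBS vehicle in place of GalN/LPS. Survival was monitored up to 24 h, with 10 mice per survival group, alongside vehicle-only controls.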

Mus musculus [2] = assay: Protective effect in GalN/LPS-induced ICR mouse FHF liver injury model assessed as increase in I-kappaB protein level at 100 mg/kg, po administered 1 hr prior to GalN/LPS challenge measured after 6 hrs by Western blotting analysis relative to vehicle-treated control; assay type: functional, organism-based; parameters: dose 100 mg/kg
In short: (§1)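 Oral pretreatment in olive oil 1 h before ip GalN (800 mg/kg)/LPS (40 μg/kg); liver harvested at 6 h and stored at −75 °C. SDS-PAGE and PVDF transfer used total extract (16−20 μg) for TLR4, MyD88, TRIF, IRAK-1, TRAF6 and IRAK-M, cytosolic (16 μg) for IκB, and nuclear (12 μg) for NF-κB p65. Blots were blocked in 5% milk, given primary antibody overnight at 4 °C, developed by ECL and quantified by densitometry as fold change; n = 6−8.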

Mus musculus [3] = assay: Protective effect in GalN/LPS-induced ICR mouse FHF liver injury model assessed as reduction in TRAF6 protein level at 100 mg/kg, po administered 1 hr prior to GalN/LPS challenge measured after 6 hrs by Western blotting analysis relative to vehicle-treated control; assay type: functional, organism-based; parameters: dose 100 mg/kg; in short: as §1
Mus musculus [4] = assay: Protective effect in po dosed GalN/LPS-induced ICR mouse FHF liver injury model assessed as survival administered 1 hr prior to GalN/LPS challenge measured up to 24 hrs; assay type: functional, organism-based
Mus musculus [5] = assay: Protective effect in GalN/LPS-induced ICR mouse FHF liver injury model assessed as reduction in NF-kappaB protein level at 100 mg/kg, po administered 1 hr prior to GalN/LPS challenge measured after 6 hrs by Western blotting analysis relative to vehicle-treated control; assay type: functional, organism-based; parameters: dose 100 mg/kg; in short: as §1
Mus musculus [6] = assay: Effect on liver histology in ICR mouse at 100 mg/kg, po after 1 hr by hematoxylin/eosin-labeled microscopic analysis relative to control; assay type: ADME, organism-based; parameters: dose 100 mg/kg, route oral; conditions: in vivo
In short: (§2)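 Liver taken 6 h after challenge, fixed in 10% neutral-buffered formalin, paraffin-embedded, cut at 5 μm, H&E-stained. One pathologist scored random nonconsecutive fields blinded at 200×; n = 6−8.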

Mus musculus [7] = assay: Protective effect in GalN/LPS-induced ICR mouse FHF liver injury model assessed as reduction in TRIF protein level at 100 mg/kg, po administered 1 hr prior to GalN/LPS challenge measured after 6 hrs by Western blotting analysis relative to vehicle-treated control; assay type: functional, organism-based; parameters: dose 100 mg/kg; in short: as §1
Mus musculus [8] = assay: Effect on serum TNF-alpha level in ICR mouse at 100 mg/kg, po after 1 hr by ELISA (reference value: 42.6 +/- 1.7 pg/ml); assay type: ADME, organism-based; parameters: dose 100 mg/kg, route oral; conditions: in vivo
Mus musculus [9] = assay: Effect on serum IL-6 level in GalN/LPS-induced ICR mouse FHF liver injury model at 100 mg/kg, po administered 1 hr prior to GalN/LPS challenge measured after 6 hrs by ELISA (reference value: 654.1 +/- 19.7 pg/ml); assay type: functional
Mus musculus [10] = assay: Protective effect in GalN/LPS-induced ICR mouse FHF liver injury model assessed as increase in IRAK-M protein level at 100 mg/kg, po administered 1 hr prior to GalN/LPS challenge measured after 6 hrs by Western blotting analysis relative to vehicle-treated control; assay type: functional, organism-based; parameters: dose 100 mg/kg; in short: as §1
Mus musculus [11] = assay: Effect on serum ALT level in ICR mouse at 100 mg/kg, po after 1 hr (reference value: 57.4 +/- 8.8 U/L); assay type: ADME, organism-based; parameters: dose 100 mg/kg, route oral; conditions: in vivo
Mus musculus [12] = assay: Protective effect in GalN/LPS-induced ICR mouse FHF liver injury model assessed as reduction in IRAK1 protein level at 100 mg/kg, po administered 1 hr prior to GalN/LPS challenge measured after 6 hrs by Western blotting analysis relative to vehicle-treated control; assay type: functional, organism-based; parameters: dose 100 mg/kg; in short: as §1
Mus musculus [13] = assay: Effect on serum TNF-alpha level in GalN/LPS-induced ICR mouse FHF liver injury model at 100 mg/kg, po administered 1 hr prior to GalN/LPS challenge measured after 6 hrs by ELISA (reference value: 250.8 +/- 5.4 pg/ml); assay type: functional
Mus musculus [14] = assay: Protective effect in GalN/LPS-induced ICR mouse FHF liver injury model assessed as reduction in IL-6 mRNA expression at 100 mg/kg, po administered 1 hr prior to GalN/LPS challenge measured after 6 hrs by RT-PCR analysis relative to vehicle-treated control; assay type: functional, organism-based; parameters: dose 100 mg/kg
In short: (§3)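 Oral pretreatment in olive oil 1 h before ip GalN (800 mg/kg)/LPS (40 μg/kg), with liver collected at 6 h. mRNA quantified by SYBR green real-time RT-PCR. Cycling: TNF-α 45 cycles (94/65/72 °C) and IL-6 32 cycles (94/58/72 °C). Levels normalized to β-actin by the Ct method. Mean ± SEM, n = 6−8.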

Mus musculus [15] = assay: Protective effect in GalN/LPS-induced ICR mouse FHF liver injury model assessed as reduction in TNF-alpha mRNA expression at 100 mg/kg, po administered 1 hr prior to GalN/LPS challenge measured after 6 hrs by RT-PCR analysis relative to vehicle-treated control; assay type: functional, organism-based; parameters: dose 100 mg/kg; in short: as §3
Mus musculus [16] = assay: Protective effect in GalN/LPS-induced ICR mouse FHF liver injury model assessed as reduction in TLR4 protein level at 100 mg/kg, po administered 1 hr prior to GalN/LPS challenge measured after 6 hrs by Western blotting analysis relative to vehicle-treated control; assay type: functional, organism-based; parameters: dose 100 mg/kg; in short: as §1
Mus musculus [17] = assay: Effect on serum IL-6 level in ICR mouse at 100 mg/kg, po after 1 hr by ELISA (reference value: 73.3 +/- 13.1 pg/ml); assay type: ADME, organism-based; parameters: dose 100 mg/kg, route oral; conditions: in vivo
Mus musculus [18] = assay: Protective effect in GalN/LPS-induced ICR mouse FHF liver injury model assessed as reduction in MyD88 protein level at 100 mg/kg, po administered 1 hr prior to GalN/LPS challenge measured after 6 hrs by Western blotting analysis relative to vehicle-treated control; assay type: functional, organism-based; parameters: dose 100 mg/kg; in short: as §1
Mus musculus [19] = assay: Effect on serum ALT level in GalN/LPS-induced ICR mouse FHF liver injury model at 100 mg/kg, po administered 1 hr prior to GalN/LPS challenge measured after 6 hrs (reference value: 2704 +/- 244.2 U/L); assay type: functional
Mus musculus [20] = assay: Effect on liver histology in GalN/LPS-induced ICR mouse FHF liver injury model assessed as reversal of necrosis and inflammatory cell infiltration at 100 mg/kg, po administered 1 hr prior to GalN/LPS challenge measured after 6 hrs by hematoxylin/eosin-labeled microscopic analysis; assay type: functional, organism-based; parameters: dose 100 mg/kg; in short: as §2

Question: For C=C(C)[C@@H]1CC[C@]2(C)CC[C@]3(C)[C@H](CC[C@@H]4[C@@]5(C)CC[C@H](O)C(C)(C)[C@@H]5CC[C@]43C)[C@@H]12 [LUPEOL], which Activity (Mus musculus [1]) is on record?
Answer: The Activity was “Non-toxic”.

Question: What about the Activity (Mus musculus [2]) of the same compound?
Answer: The Activity was “Active”.

Question: And the Activity (Mus musculus [3])?
Answer: The Activity was “Active”.

Question: And the Activity (Mus musculus [4])?
Answer: Its Activity is “Dose-dependent effect”.

Question: And the Activity (Mus musculus [5])?
Answer: Its Activity is “Active”.

Question: What about the Activity (Mus musculus [6]) of the same compound?
Answer: The Activity was “Non-toxic”.

Question: And the Activity (Mus musculus [7])?
Answer: The Activity was “inactive”.

Question: What about the Activity (Mus musculus [8]) of the same compound?
Answer: The Activity was 41 pg/mL.

Question: And the Activity (Mus musculus [9])?
Answer: The Activity was 108.8 pg/mL.

Question: And the Activity (Mus musculus [10])?
Answer: The Activity was “Active”.

Question: What about the Activity (Mus musculus [11]) of the same compound?
Answer: The Activity was 58.1 U/L.

Question: And the Activity (Mus musculus [12])?
Answer: Its Activity is “Active”.

Question: And the Activity (Mus musculus [13])?
Answer: The Activity was 109 pg/mL.

Question: And the Activity (Mus musculus [14])?
Answer: The Activity was “Active”.

Question: What about the Activity (Mus musculus [15]) of the same compound?
Answer: The Activity was “Active”.

Question: And the Activity (Mus musculus [16])?
Answer: The Activity was “Active”.

Question: What about the Activity (Mus musculus [17]) of the same compound?
Answer: Its Activity is 75.1 pg/mL.

Question: What about the Activity (Mus musculus [18]) of the same compound?
Answer: The Activity was “Active”.

Question: And the Activity (Mus musculus [19])?
Answer: Its Activity is 682 U/L.

Question: And the Activity (Mus musculus [20])?
Answer: The Activity was “Active”.
